Results collected from several papers.
Lines come from different studies, so protocols differ.

Structure (SMILES)	target or system	assay	setting	quantity	result
CC[C@H](C)[C@H](NC(=O)[C@H](CCCNC(=N)N)NC(=O)[C@H](CCCNC(=N)N)NC(=O)[C@H](CCSC)NC(=O)[C@H](CCCNC(=N)N)NC(=O)[C@H](CCCNC(=N)N)NC(=O)[C@H](CCCNC(=N)N)NC(=O)[C@H](CC(C)C)NC(=O)[C@H](CCCNC(=N)N)NC(=O)CNC(=O)[C@H](Cc1c[nH]c2ccccc12)NC(=O)[C@@H](N)CCSC)C(=O)N[C@@H](CCCCN)C(N)=O	A549	cell growth or viability, MTT	24 h	IC50	> 500 µM
O=C(Nc1ccc(Cl)cc1)Nc1cccc(-c2cn(Cc3ccc(Br)cc3)nn2)c1	A549	cell growth or viability, CCK-8	50 µM, 72 h	viability	123%
CCOc1ccc(Nc2c3c(nc4ccccc24)CCC3)cc1	Leishmania donovani	parasite growth	33.33 µM, promastigote	inhibition	81%
CC[C@H](C)[C@H](NC(=O)[C@H](CCCNC(=N)N)NC(=O)[C@H](CC(C)C)NC(=O)[C@@H](N)CCCNC(=N)N)C(=O)N[C@@H](CCC(N)=O)C(=O)N[C@@H](CCCNC(=N)N)C(=O)N[C@@H](CCCNC(=N)N)C(=O)N[C@@H](CCCNC(=N)N)C(=O)N[C@@H](Cc1ccccc1)C(=O)N[C@@H](CCCNC(=N)N)C(=O)N[C@@H](CCCCN)C(=O)N[C@@H](CCCCN)C(=O)NCC(N)=O	A549	cell growth or viability, MTT	24 h	IC50	> 500 µM
N.N.[Cl][Pt][Cl]	MEG-01	cell growth or viability, ATP luminescence	10 µM, 72 h	inhibition	92%
COc1ccccc1C=Nc1ccc(SCc2cc(=O)c(O)co2)cc1		ABTS scavenging, absorbance		IC50	21.4 µM
N#C[Se]CCCCOc1ccc2c(-c3ccccc3)cc(=O)oc2c1	A549	cell growth or viability, SRB		GI50	29 µM
O=c1cc(CSc2ccc(N=Cc3ccc(O)cc3)cc2)occ1O		ABTS scavenging, absorbance		IC50	20.3 µM
CC(C)C[C@H](NC(=O)[C@H](CCCCN)NC(=O)[C@H](Cc1c[nH]c2ccccc12)NC(=O)[C@H](CCCCN)NC(=O)[C@H](CCCCN)NC(=O)[C@H](CC(C)C)NC(=O)[C@H](Cc1ccccc1)NC(=O)[C@H](CCCCN)NC(=O)[C@H](CCC(=O)O)NC(=O)[C@H](CC(C)C)NC(=O)[C@H](CC(C)C)NC(=O)[C@H](CCCCN)NC(=O)[C@@H](N)CCCNC(=N)N)C(N)=O	A549	cell growth or viability, MTT	24 h	IC50	76 µM
O=c1cc(CSc2ccc(N=Cc3ccccc3[N+](=O)[O-])cc2)occ1O		ABTS scavenging, absorbance		IC50	42.6 µM
N#C[Se]Cc1cc(=O)oc2cc(O)ccc12	A549	cell growth or viability, SRB		GI50	28 µM
CC(C)(C)c1cccc(C=Nc2ccc(SCc3cc(=O)c(O)co3)cc2)c1		ABTS scavenging, absorbance		IC50	15 µM
c1ccc(Oc2ccc(Nc3c4c(nc5ccccc35)CCC4)cc2)cc1	Leishmania donovani	parasite growth	40 µM, intracellular, amastigote	inhibition	96%
